The source made the active and inactive calls. The calls are words filed in the database; no cut-off is given here.
How the values were obtained:
[1] = tested on: PANC-1; assay: Cytotoxicity against human PANC-1 cells assessed as reduction in cell viability measured after 48 hrs in presence of CuCl2 by MTT assay; type: functional, cell-based; details: PANC-1, 48 h
Outline: (§1)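 Cells seeded 6 × 10⁴ per well, cultured 24 h at 37 °C under 5% CO₂, then exposed to compound for 48 h, with or without 50 µM CuCl₂ or FeCl₃ co-incubation. MTT added for 4 h at 37 °C, formazan dissolved in DMSO, A490 read. IC50 reported as mean (SD), n = 3.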

[2] = tested on: PANC-1; assay: Cytotoxicity against human PANC-1 cells assessed as reduction in cell viability measured after 48 hrs in presence of FeCl3 by MTT assay; type: functional, cell-based; details: PANC-1, 48 h; outline: as §1
[3] = Stability of compound in pH 5 PBS buffer assessed as parent compound remaining measured after 24 hrs by RP-HPLC analysis; type: physicochemical; details: read-out: Stabilty
Outline: (§2)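 Compound (1 µM) stirred at 37 °C either in PBS (pH 5.0, 7.4 or 10.0) containing 5% DMSO or in DMEM with 10% FBS. Aliquots were analysed by RP-HPLC (0.1% TFA water/methanol gradient, 256 nm) for remaining intact compound, up to 24 h.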

[4] = Stability of compound in DMEM with 10% fetal bovine serum assessed as parent compound remaining measured after 24 hrs by RP-HPLC analysis; type: cell-free; outline: as §2
[5] = Stability of compound in presence of GSH at 100 uM measured after 1 hr by RP-HPLC analysis; type: physicochemical
Outline: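 Compound (100 µM) incubated at 37 °C for 1 h with one of: ROS species (1 mM), NO solution (1 mM), GSH (200 µM), CuCl₂ (10 µM) or FeCl₃ (10 µM). Percent decomposed was determined by RP-HPLC (ODS column, 0.1% TFA water/methanol gradient, 1 mL/min, 256 nm).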

[6] = tested on: SW1990; assay: Cytotoxicity against human SW1990 cells assessed as reduction in cell viability measured after 48 hrs in presence of 10 to 50 uM Cu2+ by MTT assay; type: functional, cell-based; details: dose 10-50 µM
[7] = Metal chelating activity assessed as compound-Cu2+ complex formation at 50 uM measured after 40 mins in absence of H2O2 by UV spectrophotometric method
Outline: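 Stock in DMSO diluted into PBS (10 mM, pH 7.4) to a final 50 µM, with 50 µM CuCl₂ added and no H₂O₂. UV spectrum recorded over 40 min at room temperature.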

[8] = Metal chelating activity assessed as compound-Cu2+ complex stoichiometry ratio of […] after 1 hr by Job's plot analysis
[9] = Metal chelating activity assessed as compound-Cu2+ complex formation by measuring intracellular HO level in human SW1990 cells at 10 uM measured after 1 hr in presence of CuCl2 by HO probe based confocal laser scanning microscopic analysis; type: cell-based
Outline: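 SW1990 cells at 80% confluence were loaded with 20 µM HO· probe at 37 °C for 30 min and rinsed. They then received 50 µM CuCl₂, followed by 10 µM compound for 1 h. For the scavenger arm, 1 mM tempol was given for 30 min before CuCl₂. CLSM imaging at λex 570 / λem 650 nm gave mean intensity; n = 3.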

[10] = Drug metabolism in human SW1990 cells assessed as nitric oxide release at 8 to 12 uM measured after 24 hrs by DAF-FM DA probe based flow cytometry; type: ADME, cell-based; details: sw1990, 24 h, dose 8-12 µM
Outline: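 SW1990 cells at 80% confluence loaded with 5 µM DAF-FM DA for 20 min at 37 °C, rinsed, then incubated with compound. Optional 1 h pretreatment with 50 µM carboxyl-PTIO before 12 µM treatment. Fluorescence read by flow cytometry (ex 495 / em 515 nm). Mean ± SD, n = 3.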

[11] = tested on: SW1990; assay: Cell cycle arrest in human SW1990 cells assessed as increase in accumulation at G1-phase at 12 uM measured after 24 hrs by propidium iodide staining based flow cytometry; type: functional
Outline: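 SW1990 cells seeded 5 × 10⁵ per well, grown 24 h, then treated 24 h. Washed in ice-cold PBS, fixed ≥24 h in ice-cold 70% alcohol, RNase A treated, PI-stained 30 min at 4 °C in the dark. DNA content read by flow cytometry to give cycle distribution. Mean ± SD, n = 3.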

[12] = tested on: SW1990; assay: Induction of apoptosis in human SW1990 cells at 8 to 12 uM measured after 24 hrs by Annexin V-FITC/propidium iodide staining based flow cytometry; type: functional, cell-based; details: dose 8-12 µM
Outline: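 SW1990 cells seeded 5 × 10⁵ per well and grown 24 h, then treated 24 h at 8 or 12 µM. Optional 1 h pretreatment with 20 mM NAC or 50 µM carboxyl-PTIO before 12 µM treatment. Cells stained with annexin V-FITC 15 min and PI 5 min at room temperature in the dark, then analysed by flow cytometry. Mean ± SD, n = 3.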

[13] = tested on: SW1990; assay: Induction of mitochondrial membrane potential loss in human SW1990 cells at 8 to 12 uM measured after 24 hrs by JC1 staining based flow cytometry; type: functional, cell-based; details: dose 8-12 µM
Outline: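 SW1990 cells seeded at 5 × 10⁵ per well, grown 24 h, then exposed to compound for 24 h. Stained with JC-1 per kit instructions. Flow cytometry gave the percentage of cells with healthy or collapsed mitochondrial membrane potential. Mean ± SD, n = 3.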

[14] = tested on: SW1990; assay: Induction of apoptosis in human SW1990 cells assessed as increase in cleaved caspase-3 expression at 8 to 12 uM measured after 24 hrs by Western blot analysis; type: functional, cell-based; details: dose 8-12 µM
Outline: (§3)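 SW1990 cells seeded 5 × 10⁵ per well and grown 24 h at 37 °C, then treated 24 h. Lysates quantified by BCA, resolved by SDS-PAGE and transferred to nitrocellulose. Blocked in 5% milk, probed overnight at 4 °C for cleaved caspase-3, cleaved caspase-9, Bax and Bcl-2, then HRP secondary 2 h. ECL detection.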

[15] = tested on: SW1990; assay: Induction of apoptosis in human SW1990 cells assessed as increase in cleaved caspase-9 expression at 8 to 12 uM measured after 24 hrs by Western blot analysis; type: functional, cell-based; details: dose 8-12 µM; outline: as §3
[16] = tested on: SW1990; assay: Induction of apoptosis in human SW1990 cells assessed as increase in Bax-2 expression at 8 to 12 uM measured after 24 hrs by Western blot analysis; type: functional, cell-based; details: dose 8-12 µM; outline: as §3
[17] = tested on: SW1990; assay: Antitumor activity against human SW1990 cells xenografted in Balb/c nude mouse assessed as tumor size at 20 mg/kg, iv administered every 3 days measured after 21 days (reference value: 1.23 +/- 0.25 cm3); type: functional; details: time 21 day
Outline: (§4)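 Male BALB/c nude mice, 3–5 weeks old, given 1 × 10⁷ SW1990 cells subcutaneously; when tumors reached about 65 mm³, randomised to groups of eight. Saline vehicle control, dosing intravenously every three days. Tumor size monitored every two days for three weeks; tumors dissected at sacrifice on day 21, volume = d² × D/2 (d smallest, D largest diameter). Mean ± SD.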

[18] = tested on: SW1990; assay: Antitumor activity against human SW1990 cells xenografted in Balb/c nude mouse assessed as tumor growth inhibition at 20 mg/kg, iv administered every 3 days measured after 21 days relative to control; type: functional; details: 504 h, time 21 day, read-out: TGI; outline: as §4

remaining at 24 h [3]: > 80%
Stabilty [5]: Stable
Activity [7]: inactive
Ratio [8]: 0.64
Drug metabolism [10]: Metabolite_Detected
SMILES: O=C(NCCCOc1no[n+]([O-])c1S(=O)(=O)c1ccccc1)c1ccc2cccc(OCc3ccc(B(O)O)cc3)c2n1
IC50 [1]: 1690 nM
IC50 [2]: 17.6 µM
Stability [4]: > 80%
Activity [6]: Dose-dependent effect
Activity [9]: Active
Activity [11]: Active
Activity [12]: Active
Activity [13]: Active
Activity [14]: Active
Activity [15]: Active
Activity [16]: Active
Activity [17]: 0.47 cm3
inhibition in vivo at 20 mg/kg [18]: 61.8%
